Assay results: ChEMBL document CHEMBL1125370, “Cardiotonic agents. Synthesis and cardiovascular properties of novel 2-arylbenzimidazoles and azabenzimidazoles” (J Med Chem, 1992)
Activity calls are given as the source filed them. No cut-off for these calls is given here.

Tests used:
Canis familiaris [1] = assay: In vivo contractility in conscious dog expressed as dose which produced a 50% increase in dP/dt max from the control value;No effect up to 1 mg/kg; assay type: functional, organism-based; design: dose 1 mg/kg; conditions: Canis lupus familiaris
Summary of the method: (§1)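 Male beagles (12–15 kg) carried a Königsberg transducer implanted in the left ventricle to record dP/dt max and arterial pressure. Drug or placebo was given by gastric tube as a 1% gum arabic suspension. Effects were followed for 5 h.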

Cavia porcellus [2] = organism: Cavia porcellus; assay: The compound was tested in vitro for chronotropic activity expressed as the maximal increase in beat/min in isolated right atria from guinea pig
Cavia porcellus [3] = organism: Cavia porcellus; assay: The compound was tested in vitro for chronotropic activity in isolated right atria from guinea pig; assay type: functional
Summary of the method: (§2)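 Isolated right atria, chronotropic read-out. Rate max is the maximal increase in rate, in beat/min. It comes from three to six experiments and was not calculated when rate max was below 30 beat/min. Bracketed values give the maximal concentration used. Means ± SEM.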

Canis familiaris [4] = assay: In vivo contractility in anesthetized dog expressed as dose which produced a 50% increase in dP/dt max from the control value.; assay type: functional; conditions: Canis lupus familiaris
Cavia porcellus [5] = organism: Cavia porcellus; assay: In vitro inotropic activity in isolated left atria from guinea pig.; assay type: functional
Summary of the method: (§3)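 Isolated left atria preparation. Tension max is the maximal increase in developed tension. Bracketed values give the maximal concentration used, and no effect was recorded up to that concentration. Values are means ± SEM.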

Canis familiaris [6] = assay: In vivo hypotension in anesthetized dog, expressed as the dose of the drug producing a 25% decrease in diastolic arterial pressure (DAP) from control value.; assay type: functional; conditions: Canis lupus familiaris, Artery
Canis familiaris [7] = assay: In vivo contractility in conscious dog expressed as dose which produced a 50% increase in dP/dt max from the control value; assay type: functional; conditions: Canis lupus familiaris; summary of the method: as §1
Cavia porcellus [8] = organism: Cavia porcellus; assay: In vitro inotropic activity expressed as the maximal increase in developed tension in isolated left atria from guinea pig.; assay type: functional; summary of the method: as §3
Cavia porcellus [9] = organism: Cavia porcellus; assay: The compound was tested in vitro for inotropic activity in isolated left atria from guinea pig. No effect at a maximal concentration of 20 uM,; assay type: functional
Summary of the method: (§4)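 Isolated left atria preparation. Tension max is the maximal increase in developed tension. […] EC50 was not calculated when tension max was below 250 mg. Bracketed values give the maximal concentration used, and no effect was recorded up to that concentration. Values are means ± SEM.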

Cavia porcellus [10] = organism: Cavia porcellus; assay: The compound was tested in vitro for inotropic activity expressed as the maximal increase in developed tension. in isolated left atria from guinea pig,No effect at a maximal concentration of 20 uM; assay type: functional; summary of the method: as §4
Cavia porcellus [11] = organism: Cavia porcellus; assay: The compound was tested in vitro for chronotropic activity in isolated right atria from guinea pig;No effect at a maximal concentration of 50 uM; assay type: functional; summary of the method: as §2
Canis familiaris [12] = assay: In vivo hypotension in anesthetized dog expressed as the dose of the drug producing a 25% decrease in DAP from control valueNo effect at a maximal concentration of 50 uM; assay type: functional; conditions: Canis lupus familiaris
Cavia porcellus [13] = organism: Cavia porcellus; assay: The compound was tested in vitro for inotropic activity expressed as the maximal increase in developed tension. in isolated left atria from guinea pig;No effect at a maximal concentration of 50 uM; assay type: functional; summary of the method: as §3
Canis familiaris [14] = assay: In vivo contractility in anesthetized dog expressed as dose which produced a 50% increase in dP/dt max from the control value; assay type: functional, Canis lupus familiaris
Cavia porcellus [15] = organism: Cavia porcellus; assay: The compound was tested in vitro for inotropic activity in isolated left atria from guinea pig;No effect at a maximal concentration of 50 uM,; assay type: functional; summary of the method: as §4

Structure (SMILES): c1cc(-c2nc3c[nH]c(-n4ccnc4)nc-3n2)ccn1
- ED50 (Canis familiaris [1]): inactive

Structure (SMILES): COc1cc([S+](C)[O-])ccc1-c1nc2cccnc2[nH]1 (stereo not drawn) [SULMAZOLE]
- Rate max (Cavia porcellus [2]): 88 beats min-1
- EC50 (Cavia porcellus [3]): 100 µM
- ED50 (Canis familiaris [4]): 1 mg/kg
- EC50 (Cavia porcellus [5]): 31 µM
- ED25 (Canis familiaris [6]): 5 mg/kg
- ED50 (Canis familiaris [7]): 10 mg/kg
- Ionotropic activity (Cavia porcellus [8]): 600 mg

Structure (SMILES): c1ccc(Nc2ncccc2-c2nc3cc(-n4ccnc4)ccc3[nH]2)cc1
- EC50 (Cavia porcellus [9]): Not Active
- Ionotropic activity (Cavia porcellus [10]): inactive

Structure (SMILES): c1ccc(-c2nc3cc(-n4ccnc4)ccc3[nH]2)nc1
- ED50 (Canis familiaris [4]): > 3 mg/kg
- EC50 (Cavia porcellus [5]): > 50 µM
- EC50 (Cavia porcellus [11]): Not Active
- ED25 (Canis familiaris [12]): 3 mg/kg
- Ionotropic activity (Cavia porcellus [8]): 170 mg

Structure (SMILES): O=C1CCC(c2ccc(Nc3ccncc3)cc2)=NN1 [SENAZODAN]
- Rate max (Cavia porcellus [2]): 39 beats min-1
- EC50 (Cavia porcellus [3]): 20 µM
- ED50 (Canis familiaris [4]): 0.009 mg/kg
- EC50 (Cavia porcellus [5]): 34 µM
- ED25 (Canis familiaris [6]): 0.1 mg/kg
- ED50 (Canis familiaris [7]): 0.1 mg/kg
- Ionotropic activity (Cavia porcellus [8]): 410 mg

Structure (SMILES): Cc1[nH]c(=O)c(C#N)cc1-c1ccncc1 [MILRINONE]
- Rate max (Cavia porcellus [2]): 70 beats min-1
- EC50 (Cavia porcellus [3]): 22 µM
- ED50 (Canis familiaris [4]): 0.15 mg/kg
- EC50 (Cavia porcellus [5]): 4.7 µM
- ED25 (Canis familiaris [6]): 1 mg/kg
- ED50 (Canis familiaris [7]): 2 mg/kg
- Ionotropic activity (Cavia porcellus [8]): 580 mg

Structure (SMILES): Cc1cc2[nH]c(-c3ccc(-n4ccnc4)cc3)nc2cc1-n1ccnc1.Cl.O
- Ionotropic activity (Cavia porcellus [13]): inactive
- Contractility (Canis familiaris [14]): > 3 mg/kg
- ED25 (Canis familiaris [6]): > 3 mg/kg
- EC50 (Cavia porcellus [15]): Not Active
